Reference: ChEMBL document CHEMBL1121472, “Derivatives of 5-hydroxy-6-methyl-2-aminotetralin” (1980)
Activity calls are given as the source filed them. The rule behind the calls is not given here.

Tests used:
[1] = tested on: Rattus norvegicus; test: Compound was evaluated for rotational behavior in rats and (contralateral turning) circling response were recorded at a dose of 5.85 umol/Kg; assay type: functional
Method in brief: (§1)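 Male Sprague Dawley rats received a unilateral stereotaxic injection of 6-hydroxydopamine hydrobromide (6 μg in 3 μL) into the substantia nigra region (anterior 24, lateral 1.8, vertical 7.0). Drug was then given sc, and contralateral turns were counted over the next 1 h and reported as turns/h at the stated dose.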

[2] = organism: Felis catus; test: Inhibition of chronotropic response to cardioaccelerator nerve stimulation in the cat; assay type: functional
Method in brief: (§2)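 Cats were bilaterally vagotomized and pretreated iv with atropine sulfate (0.2 mg/kg). Right postganglionic cardioaccelerator nerves were placed on bipolar electrodes and stimulated at 2 Hz, 5-ms pulses, for 30 s at 20–25 V. Heart rate was recorded by cardiotachometer, femoral arterial pressure was monitored, and drugs were given iv via a femoral vein catheter. ED50 is in μmol/kg with 95% CL. Blockade was tested with haloperidol 0.1 mg/kg.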

[3] = tested on: Rattus norvegicus; test: Compound was evaluated for rotational behavior in rats and (contralateral turning) circling response were recorded at a dose of 11.7 umol/Kg; assay type: functional; method in brief: as §1
[4] = tested on: Rattus norvegicus; test: Compound was evaluated for rotational uM/kg; assay type: functional, organism-based; method in brief: as §1
[5] = tested on: Felis catus; test: Inhibition of chronotropic response to cardioaccelerator nerve stimulation in the cat; NI denotes no inhibition up to 1.55 uM/kg; assay type: functional, organism-based; method in brief: as §2
[6] = tested on: Felis catus; test: Inhibition of chronotropic response to cardioaccelerator nerve stimulation in the cat at 10 uM/kg; NA denotes inactive; assay type: functional, organism-based; method in brief: as §2
[7] = tested on: Rattus norvegicus; test: Compound was evaluated for rotational behavior in rats and (contralateral turning) circling response were recorded at a dose of 14.0 umol/kg; IA = inactive; assay type: functional, organism-based; method in brief: as §1
[8] = tested on: Rattus norvegicus; test: Compound was evaluated for rotational behavior in rats and (contralateral turning) circling response were recorded at a dose of 400 umol/Kg; IA=Inactive; assay type: functional, organism-based
[9] = tested on: Canis familiaris; test: Compound was evaluated for emesis action in dogs, administered subcutaneously; Range is (0.02-0.08); assay type: functional, Canis lupus familiaris
[10] = tested on: Rattus norvegicus; test: Compound was evaluated for rotational behavior in rats and (contralateral turning) circling response were recorded at a dose of 0.41 umol/Kg; assay type: functional; method in brief: as §1
[11] = tested on: Felis catus; test: Inhibition of chronotropic response to cardioaccelerator nerve stimulation in the cat; NA denotes inactive uM/kg; assay type: functional, organism-based; method in brief: as §2
[12] = tested on: Canis familiaris; test: Compound was evaluated for emesis action in dogs administered subcutaneously; NA denotes inactive; assay type: functional, organism-based; conditions: Canis lupus familiaris
Method in brief: (§3)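 Five adult mongrel dogs, housed singly with food ad libitum, were given drug solutions sc, and vomiting frequency was counted over 1 h. Three doses of apomorphine hydrochloride (0.08, 0.16, 0.32 μmol/kg) as reference and three of the test compound were compared by a 3 × 3 parallel line bioassay to give relative potency with 95% confidence limits.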

[13] = tested on: Canis familiaris; test: Compound was evaluated for emesis action in dogs, administered subcutaneously; NA denotes inactive; assay type: functional, organism-based; conditions: Canis lupus familiaris; method in brief: as §3
[14] = organism: Felis catus; test: Inhibition of chronotropic response to cardioaccelerator nerve stimulation in the cat; NA denotes inactive; assay type: functional, organism-based; method in brief: as §2

Compound: Br.CCCN(CCC)C1CCc2c(ccc(C)c2O)C1 (configuration not stated)
- Rotational behavior [1]: 131.43 turns hr-1
- ED50 [2]: 0.025 µmol/kg
- Rotational behavior [3]: 346.86 turns hr-1

Compound: Cc1ccc2c(c1O)CCC(N)C2 (configuration not stated)
- Activity [4]: NI
- ED50 [5]: No inhibition

Compound: CCCNC1CCc2c(ccc(C)c2O)C1 (configuration not stated)
- ED50 [6]: inactive

Compound: Cc1ccc2c(c1O)CCC(N(C)C)C2 (configuration not stated)
- Rotational behavior [7]: inactive

Compound: Br.CCN(CC)C1CCc2c(ccc(C)c2O)C1 (configuration not stated)
- Rotational behavior [8]: inactive
- ED50 [2]: 0.48 µmol/kg

Compound: CN1CCc2cccc3c2[C@H]1Cc1ccc(O)c(O)c1-3 [APOMORPHINE]
- Potency ratio [9]: 0.046
- ED50 [2]: 0.022 µmol/kg
- Rotational behavior [10]: 175.21 turns hr-1

Compound: CCNC1CCc2c(ccc(C)c2O)C1 (configuration not stated)
- ED50 [11]: inactive

Compound: CNC1CCc2c(ccc(C)c2O)C1 (configuration not stated)
- ED50 [11]: inactive
- Potency ratio [12]: inactive

Compound: Cc1ccc2c(c1O)CCC(NC(C)C)C2 (configuration not stated)
- Potency ratio [13]: inactive
- ED50 [14]: inactive
